Results from different studies.
Compare with care: the assays were run in different laboratories.
Target: LIM domain kinase 2 (LIMK2, Homo sapiens, UniProt P53671)

Compound | observed | mode | technique | tested at | measurement | value
Cc1ccc(C(=O)Nc2ccc(CN3CCN(C)CC3)c(C(F)(F)F)c2)cc1C#Cc1cnc2cccnn12 | enzyme activity | inhibitor |  | 23.5 nM | remaining activity | 100%
Cc1sc(C(=O)NC2COC2)cc1-n1cc(NC(=O)Nc2c(F)cccc2Cl)cn1 | enzyme activity | inhibitor |  | 10 µM | remaining activity | 113%
c1cnn2ncc(-c3ccnc(N4CCC45COC5)n3)c2c1 | binding |  |  | 1 µM | remaining binding | 82%
CC(C)(C)c1nc(-c2cccc(NS(=O)(=O)c3c(F)cccc3F)c2F)c(-c2ccnc(N)n2)s1 | enzyme activity | inhibitor | radiometric | 1 µM | remaining activity | 87%
O=C(NCc1ncc(C(F)(F)F)cc1Cl)c1ccc2c(c1)C1(CCS(=O)(=O)CC1)[C@@H](C1CC1)N2S(=O)(=O)c1ccc(F)cc1 | cell-free assay |  | competition with immobilised ligand | 1 µM | remaining binding | 94%
COc1cc(Cl)c(C(=O)N[C@@H](CN[C@H]2CC[C@@H](N)CC2)Cc2ccc(C#N)cc2)cc1-c1ccc(CN[C@H](C)c2ccc(C)cc2)o1 | enzyme activity | inhibitor |  | 1 µM | remaining activity | 101%
CCOc1cc(-c2nncn2C)ccc1Nc1ncc2cc(C)nc(NCC(C)(C)C)c2n1 | cell-free assay |  | TR-FRET | 1 µM | inhibition | ≤ 15%
O=C(Nc1cnn(-c2csc(C(=O)NC3COC3)c2)c1)Nc1ccccc1Cl | enzyme activity | inhibitor |  | 5 µM | remaining activity | 96.8%
Nc1ncnc2occ(-c3ccc(NC(=O)Nc4cc(C(F)(F)F)ccc4F)cc3)c12 | cell-free assay | inhibitor |  | 20 µM | remaining signal | 8.8%
CN1CC(Oc2cnc(C#N)cc2-c2ccn3nc(NC(=O)C4CC4)cc3c2)C1 | enzyme activity | inhibitor |  | 1 µM | inhibition | 5%
O=C(N[C@H]1CCCCC/C=C\C2C[C@@]2(C(=O)O)NC(=O)[C@@H]2C[C@@H](Oc3ccncc3)CN2C1=O)OC1CCCC1 (stereo partly drawn) | binding |  | competition with immobilised ligand | 1 µM | remaining binding | 93%
CC(C)(C)c1nc2c(s1)c1nc(N)ncc1c1ccc(NS(=O)(=O)c3c(F)cccc3F)c(F)c12 | enzyme activity | inhibitor | radiometric | 1 µM | remaining activity | 92%
